In ChEMBL document CHEMBL2331084, “Synthesis and evaluation of oxime derivatives as modulators for amyloid beta-induced mitochondrial dysfunction” (Eur J Med Chem, 2013) one finds Activity, viability and inhibition data, which are given here for 24 compounds.

In data set [1] the test system is HT-22. Kind of data set: Inhibition of mPTP in mouse HT22 cells assessed as reduction in amyloid beta-induced mitochondrial membrane damage at 10 uM incubated for 10 mins prior to amyloid beta-challenge measured every 1 hr for 3 hrs by JC-1 based fluorometric analysis. The data set is classed as cell-based. Also on record: scale not given: the % may be the effect or the level left. An outline of the steps: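 HT-22 cells, 30,000 per well, seeded a day earlier, loaded with 7.5 μM JC-1 (final) in phenol red-free Opti-MEM for 1 h 15 min at 37 °C, then PBS-washed. Compound solution at 10 μM for 10 min at 37 °C, then amyloid beta 1–42 solution at 10 μM. Red (ex/em 530/580) and green (485/530) fluorescence read hourly for 3 h. Green/red ratio change normalised to vehicle as 100%.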

A short description of data set [2]: Cytotoxicity against mouse […] cells assessed as cell viability at 5 uM. The format is cell-based. The following applies: read-out: Activity.
The test system of data set [3] is HT-22. Kind of data set: Inhibition of mPTP in mouse HT22 cells assessed as recovery in amyloid beta-suppressed ATP level at 5 uM incubated for 10 mins prior to amyloid beta-challenge measured for 7 hrs relative to control. The data set is classed as cell-based. Also on record: scale not given: the % may be the effect or the level left. An outline of the steps: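 HT-22 mouse hippocampal cells, grown in DMEM with 10% FBS at 37 °C and 5% CO2, were seeded the day before. Compound (10 µM solution) added 10 min before amyloid beta 1-42 (10 µM solution), then 7 h at 37 °C. Lysates normalised to equal protein by BCA, and ATP measured with a luciferase kit. % recovery is relative to the amyloid-treated vehicle. Viability is from ATP without amyloid beta.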

The subject of data set [4] is HT-22. Kind of data set: Neuroprotective activity against in mouse HT22 cells assessed as inhibition of amyloid beta-induced toxicity at 10 uM incubated for 10 mins prior to amyloid beta-challenge measured after 24 hrs by MTT assay. The data set is classed as functional. An outline of the steps: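 HT-22 mouse hippocampal cells (DMEM, 10% FBS), 5000 per well, seeded a day before. Compound solution at 10 μM added 10 min before amyloid beta 1–42 solution at 10 μM, then 24 h at 37 °C. MTT 2 h, then acidified Triton/isopropanol for 1 h at RT, A570. Vehicle subtracted; % inhibition versus Aβ-treated vehicle; viability from wells without Aβ.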

Data set [5] can be described thus: Cytotoxicity against mouse […] cells assessed as cell viability at 10 uM after 24 hrs by MTT assay. The data set is classed as cell-based. The settings on record: read-out: Activity.

Take `Clc1ccc(COc2ccccc2/C=N/OC2CN3CCC2CC3)cc1Cl` (centres undefined): in data set [1], the Activity worked out at 77%.

As for `Fc1cccc(/C=N/OC2CN3CCC2CC3)c1` (centres undefined), in data set [1], the Activity was 92%.

Turning to `Fc1cccc(COc2ccccc2/C=N/OC2CN3CCC2CC3)c1` (centres undefined), in data set [1], the Activity was determined as 75%.

Consider `Brc1ccccc1/C=N/OC1CN2CCC1CC2` (centres undefined), for which, in data set [1], the Activity was determined as 93%.

Take `CC(C)N1CCC(O/N=C/c2cccc(C(F)(F)F)c2)C1` (centres undefined): in data set [1], the Activity was found to be 54%.

As for `Fc1ccccc1COc1ccccc1/C=N/OC1CN2CCC1CC2` (centres undefined), the Activity in data set [1] came to 82%.

Regarding `FC(F)(F)c1ccccc1/C=N/OC1CN2CCC1CC2` (centres undefined), the Activity in data set [1] stood at 86%.

In the case of `CN1CCCC(O/N=C/c2ccccc2OCc2ccc(Cl)c(Cl)c2)C1` (centres undefined), in data set [1], the Activity came out at 62%.

In the case of `Clc1ccc(COc2ccccc2/C=N/OC2CN3CCC2CC3)cc1` (centres undefined), the Activity in data set [1] is 85%.

For the compound `C(=N\OC1CCN(Cc2ccccc2)C1)/c1ccccc1OCc1ccccc1` (centres undefined), the viability at 5 µM in data set [2] (HT22 cells) was found to be 99%. Besides, the Activity in data set [3] was -137%; in data set [1], 38%.

With `COc1ccccc1/C=N/OC1CCN(Cc2ccccc2)C1` (centres undefined), the Activity in data set [1] worked out at 81%.

With `COc1ccccc1/C=N/OC1CCCN(C)C1` (centres undefined), the Activity in data set [1] is 257%.

Take `C(=N\OC1CN2CCC1CC2)/c1cccc(OCc2ccccc2)c1` (centres undefined): the Activity in data set [1] amounted to 121%.

As to `COc1ccccc1/C=N/OC1CN2CCC1CC2` (centres undefined), in data set [1], the Activity is 71%.

For the compound `COc1ccc(COc2ccccc2/C=N/OC2CN3CCC2CC3)cc1` (centres undefined), in data set [1], the Activity turned out to be 96%.

Take `CC(C)N1CCC(O/N=C/c2ccccc2OCc2ccc(Cl)c(Cl)c2)C1` (centres undefined): the Activity in data set [1] was 95%.

For `CN1CCC(O/N=C/c2ccccc2OCc2ccc(Cl)c(Cl)c2)C1` (centres undefined), the Activity in data set [1] came to 57%.

Regarding `C(=N\OC1CN2CCC1CC2)/c1cccc(Oc2ccccc2)c1` (centres undefined), the Activity in data set [1] is 138%.

Regarding `CN1CCC(O/N=C/c2ccccc2OCc2ccc(Cl)cc2Cl)C1` (centres undefined), in data set [2] (HT22 cells), the viability at 5 µM was 90%. The Activity in data set [3] is -9%; in data set [1], 18%.

As to `Fc1ccc(COc2ccccc2/C=N/OC2CN3CCC2CC3)cc1` (centres undefined), the Activity in data set [1] was 93%.

On to `Fc1ccccc1/C=N/OC1CN2CCC1CC2` (centres undefined), for which the Activity in data set [1] stood at 96%.

Turning to `NC(=O)CN1CCCC1=O` [PIRACETAM], in data set [2], the viability at 5 µM is 88%. The inhibition at 10 µM in data set [4] came out at 29%. The Activity in data set [3] stood at 127%; in data set [1], 40%. In addition, in data set [5], the viability at 24 h, 10 µM is 132%.

On to `Brc1cccc(/C=N/OC2CN3CCC2CC3)c1` (centres undefined), for which the Activity in data set [1] came to 95%.

With `CN1CCCC(O/N=C/c2ccccc2OCc2cccc(F)c2)C1` (centres undefined), the viability at 5 µM in data set [2] (HT22 cells) worked out at 136%. Besides, the values for the Activity in data set [3] and in data set [1] were 9% and 32%, respectively.
